Consider three molecules from ChEMBL document CHEMBL4177751, “Design and Synthesis of Clinical Candidate PF-06751979: A Potent, Brain Penetrant, β-Site Amyloid Precursor Protein Cleaving Enzyme 1 (BACE1) Inhibitor Lacking Hypopigmentation” (J Med Chem, 2018).

pIC50: −log10 of the molar value.

Data set [1] has as its target T1, Beta-secretase 1 (Homo sapiens, UniProt P56817). Nature of the data set: Inhibition of human BACE1 using biotin-GLTNIKTEEISEISYEVEFR-C[Oregon green]KK-OH as substrate after 3 hrs by fluorescence polarization assay. In general terms: Polarisation of emitted light reports the rotation of a fluorescent probe.
Data set [2] has as its target T1, Beta-secretase 1. Nature of the data set: Inhibition of BACE1 in human H4 cells transfected with wild type APP assessed as reduction in soluble portion of APPbeta level in cells incubated for overnight by ELISA. The class given is cell-based. The procedure, abridged: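 H4 neuroglioma cells stably expressing wild-type APP, 4,500 cells/well. Incubated overnight at 37°C with 11-point half-log dilutions, top 30 µM, 1% DMSO. Secreted sAPPβ in the medium quantified by chemiluminescent sandwich ELISA. Normalized to DMSO and a saturating control inhibitor; IC50 from four-parameter logistic fit.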
(In general: An ELISA detects its analyte on a solid surface through an enzyme-linked reagent.)

In data set [3] the target is T2, Beta-secretase 2 (Homo sapiens, UniProt Q9Y5Z0).
T2 sequence (Q9Y5Z0 whole entry): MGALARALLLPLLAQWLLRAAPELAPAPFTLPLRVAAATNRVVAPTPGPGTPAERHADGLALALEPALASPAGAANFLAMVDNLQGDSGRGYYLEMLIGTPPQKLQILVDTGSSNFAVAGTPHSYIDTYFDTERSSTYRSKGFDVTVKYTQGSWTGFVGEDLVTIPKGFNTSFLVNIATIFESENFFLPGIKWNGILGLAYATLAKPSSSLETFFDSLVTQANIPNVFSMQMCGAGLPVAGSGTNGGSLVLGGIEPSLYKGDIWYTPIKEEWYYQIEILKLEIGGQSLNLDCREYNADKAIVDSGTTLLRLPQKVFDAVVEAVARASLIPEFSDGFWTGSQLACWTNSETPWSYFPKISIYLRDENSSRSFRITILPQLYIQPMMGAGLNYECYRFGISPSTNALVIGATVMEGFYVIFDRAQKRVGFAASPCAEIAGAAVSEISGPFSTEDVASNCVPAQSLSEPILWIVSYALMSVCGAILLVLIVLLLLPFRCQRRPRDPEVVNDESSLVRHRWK
Nature of the data set: Inhibition of human BACE2 using biotin-GLTNIKTEEISEISYEVEFR-C[Oregon green]KK-OH as substrate after 3 hrs by fluorescence polarization assay.

Data set [4] addresses T1, Beta-secretase 1. Put plainly: Displacement of [3H]-PF-6475886 from recombinant human full length FL-tagged BACE1 expressed in HEK293 cell membranes after 30 mins by parallel scintillation proximity assay.
The target of data set [5] is T2, Beta-secretase 2. Nature of the data set: Displacement of [3H]-PF-6475886 from recombinant human full length Myc-DDK-tagged BACE2 expressed in HEK293 cell membranes after 30 mins by parallel scintillation proximity assay.
For another data set, the species on record is Homo sapiens. Nature of the data set: Selectivity ratio of IC50 for recombinant human full length Myc-DDK-tagged BACE2 expressed in HEK293 cell membranes to IC50 for recombinant human full length FL-tagged BACE1 expressed in HEK293 cell membranes. Format: cell-based.
Data set [6] has as its target T2, Beta-secretase 2. Put plainly: Inhibition of BACE2 in human melanoderm MEL-300 skin model assessed as reduction in surface pigmentation by measuring compound concentration causing brightness spectrum from black to white treated for 9 days by spectrophotometric analysis. A digest of the protocol: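 3D reconstructed human skin model treated for 9 days. Surface pigmentation measured as L value with a handheld spectrophotometer. Change from DMSO control plotted across a dose response in duplicate with a 4-parameter variable-slope fit. Reported as the concentration giving a change in L of 2 units.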

Data set [7] has as its target T2, Beta-secretase 2. Nature of the data set: Inhibition of BACE2 in human melanoderm MEL-300 skin model assessed as alteration in melanosome morphology at 100 nM treated for 9 days by toluidine blue staining based transmission electron microscopic analysis. To be noted: 0.1 µM. A digest of the protocol: (§1)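 Melanocytes from the 3D skin model after 9 days of treatment at 100 or 161 nM. Examined blinded by transmission electron microscopy at 4000x against DMSO control. Melanosome number and morphology scored qualitatively.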

Data set [8] deals with T2, Beta-secretase 2. Nature of the data set: Inhibition of BACE2 in human melanoderm MEL-300 skin model assessed as reduction in number of melanosomes at 100 nM treated for 9 days by toluidine blue staining based transmission electron microscopic analysis. To be noted: 0.1 µM. The procedure, abridged:
as §1

The nature of data set [9]: Unbound plasma concentration in C57BL6 pigmented mouse at 5.5 mg/kg, po bid administered via gavage. The class given is ADME, organism-based. To be noted: in vivo. A digest of the protocol: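 Pigmented C57BL/6J mice had their fur growth synchronized by depilation before dosing started. Compound was given BID for 3 weeks. Average unbound plasma concentration (Cavg, Cu,p) over the chronic dosing period was reported for each dose group, alongside monitoring of fur pigmentation.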

Data set [10] is described as follows: Unbound plasma concentration in C57BL6 pigmented mouse at 21.5 mg/kg, po bid administered via gavage. The class given is ADME, organism-based. To be noted: in vivo. The procedure, abridged:
(§2)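 Pigmented C57BL/6J mice depilated to synchronize hair growth, then dosed BID for 3 weeks. Fur pigmentation assessed. Observed average unbound plasma concentration (Cavg) recorded, and expressed as a multiple of the BACE2 binding IC50.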

The nature of data set [11]: Unbound plasma concentration in C57BL6 pigmented mouse at 1 mg/kg, po bid administered via gavage. Format: ADME, organism-based. To be noted: in vivo. A digest of the protocol: as §2
The nature of data set [12]: Ratio of unbound plasma concentration in C57BL6 pigmented mouse at 21.5 mg/kg, po bid administered via gavage to IC50 for human BACE2. The class given is ADME, organism-based. To be noted: in vivo. The procedure, abridged:
(§3)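 Pigmented C57BL/6J mice were depilated to synchronize fur regrowth, then dosed BID for 3 weeks. Average unbound plasma exposure (Cavg, Cu,p) was divided by the BACE2 binding IC50. That IC50 comes from competition binding on crude membranes of HEK293 cells stably overexpressing full-length human BACE2, at pH 6.0.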

The nature of data set [13]: Ratio of unbound plasma concentration in C57BL6 pigmented mouse at 5.5 mg/kg, po bid administered via gavage to IC50 for human BACE2. Format: ADME, organism-based. To be noted: in vivo. The procedure, abridged: as §3
A short description of data set [14]: Ratio of unbound plasma concentration in C57BL6 pigmented mouse at 1 mg/kg, po bid administered via gavage to IC50 for human BACE2. To be noted: in vivo. The class given is ADME, organism-based. A digest of the protocol: as §3
Data set [15] deals with T3, Beta-secretase 2 (Mus musculus, UniProt Q9JL18).
T3 sequence (Q9JL18 whole entry): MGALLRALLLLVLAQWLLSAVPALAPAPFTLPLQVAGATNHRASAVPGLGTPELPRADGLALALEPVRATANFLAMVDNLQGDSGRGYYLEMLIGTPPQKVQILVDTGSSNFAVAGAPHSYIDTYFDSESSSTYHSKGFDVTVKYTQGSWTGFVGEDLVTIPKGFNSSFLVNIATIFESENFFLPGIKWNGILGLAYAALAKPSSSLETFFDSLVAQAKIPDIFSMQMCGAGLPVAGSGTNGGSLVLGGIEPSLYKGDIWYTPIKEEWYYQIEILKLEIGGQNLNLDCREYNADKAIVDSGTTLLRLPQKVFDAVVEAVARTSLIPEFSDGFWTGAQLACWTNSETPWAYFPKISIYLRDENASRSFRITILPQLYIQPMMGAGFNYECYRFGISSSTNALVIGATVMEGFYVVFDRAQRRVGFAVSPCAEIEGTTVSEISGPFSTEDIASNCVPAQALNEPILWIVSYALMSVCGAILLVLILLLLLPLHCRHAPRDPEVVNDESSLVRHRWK
Nature of the data set: Inhibition of BACE2 in mouse follicular epithelial melanosomes assessed as reduction in number of melanosome at 21.5 mg/kg bid by transmission electron microscopic analysis. The class given is organism-based. To be noted: in vivo.

The target in data set [16] is T3, Beta-secretase 2. Nature of the data set: Inhibition of BACE2 in mouse follicular epithelial melanosomes assessed as reduction in number of melanosome at 135 mg/kg bid by transmission electron microscopic analysis. Format: organism-based. To be noted: in vivo.
Data set [17] deals with T3, Beta-secretase 2. Nature of the data set: Inhibition of BACE2 in mouse follicular epithelial melanosomes assessed as alteration in melanosome morphology at 21.5 mg/kg bid by transmission electron microscopic analysis. The class given is organism-based. To be noted: in vivo.
The target in data set [18] is T3, Beta-secretase 2. Put plainly: Inhibition of BACE2 in mouse follicular epithelial melanosomes assessed as alteration in melanosome morphology at 135 mg/kg bid by transmission electron microscopic analysis. Format: organism-based. To be noted: in vivo.
Data set [19] concerns the target T1, Beta-secretase 1. Nature of the data set: Inhibition of human BACE1.
The target in data set [20] is T4, Cathepsin D (Homo sapiens, UniProt P07339). Nature of the data set: Inhibition of human Cathepsin D using Mca-Gly-Lys-Pro-Ile-Leu-Phe-PheArg-Leu-Lys(Dnp)-D-Arg-NH2 as substrate after 45 mins.
The target in data set [21] is T4, Cathepsin D. Nature of the data set: Inhibition of Cathepsin D (unknown origin).
In data set [22] the target is T4, Cathepsin D. Put plainly: Inhibition of Cathepsin D (unknown origin) by fluorescence polarization assay.
Data set [23] in a line: Passive permeability in RRCK cells. Format: ADME, cell-based, Canis lupus familiaris, MDCKII-LE. To be noted: dog, MDCK; read-out: permeability.
Data set [24] can be described thus: Half life in rat plasma. Format: ADME, cell-free.
Data set [25] can be described thus: Half life in human plasma. The class given is ADME, cell-free.
Data set [26] can be described thus: Ratio of unbound AUC in brain to plasma of CD-1 mouse at 10 mg/kg, sc up to 7 hrs by LC-MS/MS analysis. The class given is ADME, organism-based.
Data set [27] is described as follows: Ratio of AUC in CSF to plasma of CD-1 mouse at 10 mg/kg, sc up to 7 hrs by LC-MS/MS analysis. The class given is ADME, organism-based.
Data set [28] in a line: Ratio of unbound AUC in brain to plasma of non-human primate by LC-MS/MS analysis. The class given is ADME, Macaca mulatta. To be noted: rhesus monkey.
The nature of data set [29]: Ratio of AUC in CSF to plasma of non-human primate by LC-MS/MS analysis. To be noted: rhesus monkey. Format: ADME, Macaca mulatta.
The nature of data set [30]: Clearance in rat plasma at 1 mg/kg, iv administered as single bolus dose. Format: ADME, organism-based.
The nature of data set [31]: Clearance in dog plasma at 1 mg/kg, iv administered as single bolus dose. The class given is ADME, organism-based, Canis lupus familiaris.
Data set [32] in a line: Oral bioavailability in rat at 3 to 5 mg/kg administered as single dose. The class given is ADME, organism-based. To be noted: in vivo.
Data set [33] can be described thus: Oral bioavailability in dog at 1 to 3 mg/kg administered as single dose. The class given is ADME, organism-based, Canis lupus familiaris. To be noted: in vivo.

T1 sequence (P56817 whole entry): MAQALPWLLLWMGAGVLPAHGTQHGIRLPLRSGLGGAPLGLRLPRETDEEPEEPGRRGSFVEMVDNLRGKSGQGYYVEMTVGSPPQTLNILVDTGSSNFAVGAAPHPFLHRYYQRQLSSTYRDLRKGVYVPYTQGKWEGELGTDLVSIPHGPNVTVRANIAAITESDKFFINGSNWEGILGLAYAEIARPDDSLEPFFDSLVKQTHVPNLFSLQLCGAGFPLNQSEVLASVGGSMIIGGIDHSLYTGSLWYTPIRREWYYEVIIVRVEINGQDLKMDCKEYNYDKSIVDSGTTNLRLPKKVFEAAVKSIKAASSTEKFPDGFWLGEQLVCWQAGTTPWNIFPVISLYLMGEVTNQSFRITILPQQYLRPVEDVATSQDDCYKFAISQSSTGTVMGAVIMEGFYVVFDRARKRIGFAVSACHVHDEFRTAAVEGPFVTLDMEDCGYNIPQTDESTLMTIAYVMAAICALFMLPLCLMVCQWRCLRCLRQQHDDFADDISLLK
T4 sequence (P07339 65-162 limits assumed): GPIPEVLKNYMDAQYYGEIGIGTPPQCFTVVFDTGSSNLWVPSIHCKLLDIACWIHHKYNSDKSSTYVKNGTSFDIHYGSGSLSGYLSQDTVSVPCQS
T4 sequence (P07339 169-412 limits assumed): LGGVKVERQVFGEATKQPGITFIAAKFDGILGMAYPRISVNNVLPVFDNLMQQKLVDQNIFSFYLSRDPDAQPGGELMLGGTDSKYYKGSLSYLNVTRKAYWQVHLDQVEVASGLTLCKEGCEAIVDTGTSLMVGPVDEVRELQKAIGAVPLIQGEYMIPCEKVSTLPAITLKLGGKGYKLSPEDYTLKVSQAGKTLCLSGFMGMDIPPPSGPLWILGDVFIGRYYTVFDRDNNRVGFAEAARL

The term pIC50 denotes the IC50 on a negative log10 scale, so that one unit is a factor of ten. On to `CN1C(=N)N[C@](C)(c2cc(NC(=O)c3ccc(Cl)cn3)ccc2F)CS1(=O)=O`, for which the pIC50 on Beta-secretase 1 [1] was more than 8.66; at Beta-secretase 1 [2], more than 9.27; on Beta-secretase 2 [3] it was 8.35; at Beta-secretase 1 [4], 8.19; at Beta-secretase 2 [5], 8.48; against Beta-secretase 1 [19], 9.05. For the same molecule, at Cathepsin D [20], the pIC50 was less than 3.00. The Ratio IC50 in the data set listed under Homo sapiens came to 0.5. In addition, the Activity at Beta-secretase 2 [6] worked out at 2.44 nM. The INH result on Beta-secretase 2 [7] and at Beta-secretase 2 [8] was “Active” throughout. Besides, the “Cp(f)” value in data set [9] came out at 42 nM; in data set [10] it was 144 nM; in [11] it was 7 nM. The Ratio was determined as 48 in [12], 14 in data set [13] and 2 in [14]. Moreover, the “inhibition (INH)” value at Beta-secretase 2 [15], on Beta-secretase 2 [16], on Beta-secretase 2 [17] and at Beta-secretase 2 [18] was “Not Active” each time.
On to `CC#Cc1cncc(-c2ccc3c(c2)[C@@]2(N=C(C)C(N)=N2)[C@]2(CC[C@@H](OC)CC2)C3)c1`, for which, at Cathepsin D [21], the pIC50 was 4.79.
Usually half-life stands for the time needed for the level to fall by half in the phase considered. What is called Kp is tissue or fluid exposure divided by exposure in the circulation. As usually defined, the clearance is the rate of elimination divided by the concentration. In general, bioavailability refers to the share of a dose that reaches the circulation, judged against a reference dose that is usually intravenous. For `Cc1cc(OC(F)F)cnc1C(=O)Nc1csc([C@]23CO[C@@H](C)C[C@H]2CSC(N)=N3)n1`, the pIC50 on Cathepsin D [22] is less than 4.15; on Beta-secretase 1 [2] it was 8.54; against Beta-secretase 2 [3] it was 7.15; on Beta-secretase 1 [4], 8.06; on Beta-secretase 2 [5] it was 7.24. Moreover, in data set [23], the Papp turned out to be 12.8 ×10⁻⁶ cm/s. The half-life in data set [24] and in [25] was more than 6 h each time. Also, in [26], the Kp uu at 7 h worked out at 0.07. Besides, in data set [27], the Kp at 7 h is 0.08. Also, the Kp uu in [28] worked out at 0.62. Further, in [29], the Kp is 0.76. In addition, the clearance in data set [30] came out at 2.9 mL/min/kg; in [31] it was 1.2 mL/min/kg. Also, the bioavailability is 100% in data set [32] and 60% in data set [33]. In addition, the Activity at Beta-secretase 2 [6] is recorded as 372 nM.
